Measurements published in ChEMBL document CHEMBL4257452, “A mini-library system to investigate non-essential residues of lipid-phosphatidylserine (PS) binding peptide-peptoid hybrid PPS1” (Medchemcomm, 2017).
pIC50: −log10 of the molar value. Active and inactive are the calls of the source. No cut-off for these calls is given here. Starred links: 1 amine or outer side, 2 acyl side, 3 side chain; linkers in the order of their positions; H or OH if unused. Positions of bridges follow the written chain, without caps; N, C: chain ends. Non-standard residues stand in square brackets, D forms with d. Residues, ends and D or L forms follow the SMILES beside them. Chains are numbered I, II in the order given. Gly(N-piperonyl) = O=C(O)CNCc1ccc2c(c1)OCO2; N(4-MeOBn)Gly = COc1ccc(CNCC(=O)O)cc1; X1 = COc1cccc(CN(CC(=O)[*:2])[*:1])c1; X2 = CC(CN(CC(=O)[*:2])[*:1])c1ccccc1; X3 = CC(c1ccccc1)N(CC(=O)[*:2])[*:1]

Assays:
HCC4017 [1] = experiment: Cytotoxicity against human HCC4017 cells assessed as reduction in cell viability at 20 uM after 24 hrs by MTS assay; assay type: functional, cell-based
Method in brief: (§1)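 HCC4017 cells (RPMI, 5% FBS) and HBEC-3KT normal lung cells (KSFM with recombinant human EGF and bovine pituitary extract) were plated at 10 000 cells/well in triplicate and left to adhere overnight. They were exposed to 1 or 20 μM compound for 24 h. MTS reagent was then added for 2 h and absorbance read at 490 nm. Viability is % of untreated control wells.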

HCC4017 [2] = experiment: Cytotoxicity against human HCC4017 cells assessed as reduction in cell viability up to 100 uM after 24 hrs by MTS assay; assay type: functional, cell-based; conditions: in the assay text read “up to 50 uM” for “up to 100 uM”
Method in brief: (§2)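 HCC4017 lung cancer cells (RPMI, 5% FBS) were seeded at 10 000 cells/well in triplicate and adhered overnight. Purified compounds were given as a concentration gradient for 24 h. MTS reagent was added for 2 h and absorbance read at 490 nm. IC50 was taken from the viability curves.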

HCC4017 [3] = experiment: Cytotoxicity against human HCC4017 cells assessed as reduction in cell viability up to 100 uM after 24 hrs by calcein-AM dye based fluorescence assay; assay type: functional; conditions: in the assay text read “up to 50 uM” for “up to 100 uM”
Method in brief: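 HCC4017 cells were seeded at 10 000 cells/well in triplicate, adhered overnight, and treated with a graded series of compounds for 24 h. Medium was replaced with PBS containing calcein AM (1 mM as printed) for 15 min at room temperature. Fluorescence emission was read at 520 nm.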

[4] = Cytotoxicity against human HBEC3-KT cells assessed as reduction in cell viability at 20 uM after 24 hrs by MTS assay; assay type: cell-based; method in brief: as §1
[5] = Cytotoxicity against human HBEC3-KT cells assessed as reduction in cell viability at 1 uM after 24 hrs by MTS assay; assay type: cell-based; method in brief: as §1
HCC4017 [6] = experiment: Cytotoxicity against human HCC4017 cells assessed as reduction in cell viability after 24 hrs by MTS assay; assay type: functional, cell-based; conditions: HCC4017, 24 h; method in brief: as §2
HCC4017 [7] = experiment: Cytotoxicity against human HCC4017 cells assessed as reduction in cell viability at 1 uM after 24 hrs by MTS assay; assay type: functional, cell-based; method in brief: as §1

Compound | Activity (HCC4017 [1]) | Activity (HCC4017 [2]) | Activity (HCC4017 [3]) | Activity [4] | Activity [5] | pIC50 (HCC4017 [6]) | Activity (HCC4017 [7])
COc1ccc(CN(CC(=O)NC(CCC(=O)O)C(=O)NC(CCCCN)C(=O)NC(CCCCN)C(=O)NC(CCSC)C(=O)NCCCCC(NC(=O)C(CCSC)NC(=O)C(CCCCN)NC(=O)C(CCCCN)NC(=O)C(CCC(=O)O)NC(=O)CN(Cc2ccc(OC)cc2)C(=O)CN(C(=O)CN(Cc2ccc3c(c2)OCO3)C(=O)CNC(C)c2ccccc2)C(C)c2ccccc2)C(N)=O)C(=O)CN(C(=O)CN(Cc2ccc3c(c2)OCO3)C(=O)CNC(C)c2ccccc2)C(C)c2ccccc2)cc1 (centres undefined) (I: H-[X3][Gly(N-piperonyl)][X3][N(4-MeOBn)Gly]EKKMK-NH2 / II: H-[X3][Gly(N-piperonyl)][X3][N(4-MeOBn)Gly]EKKM; amide I:9-II:C; configuration not given here) | inactive | inactive |  |  |  |  | 
COc1ccc(CN(CC(=O)N(CC(=O)NC(CCCCN)C(=O)NC(CCCCN)C(=O)NC(CCSC)C(=O)NCCCCC(NC(=O)C(CCSC)NC(=O)C(CCCCN)NC(=O)C(CCCCN)NC(=O)CN(Cc2cccc(OC)c2)C(=O)CN(Cc2ccc(OC)cc2)C(=O)CN(C(=O)CN(Cc2ccc3c(c2)OCO3)C(=O)CNC(C)c2ccccc2)C(C)c2ccccc2)C(N)=O)Cc2cccc(OC)c2)C(=O)CN(C(=O)CN(Cc2ccc3c(c2)OCO3)C(=O)CNC(C)c2ccccc2)C(C)c2ccccc2)cc1 (centres undefined) (I: H-[X3][Gly(N-piperonyl)][X3][N(4-MeOBn)Gly][X1]KKMK-NH2 / II: H-[X3][Gly(N-piperonyl)][X3][N(4-MeOBn)Gly][X1]KKM; amide I:9-II:C; configuration not given here) | Active |  | Active | Non-Toxic | Non-Toxic | 5.00 to 5.15 | inactive
COc1ccc(CN(CC(=O)N(CC(=O)NC(CCCCN)C(=O)NC(CCCCN)C(=O)NC(CCSC)C(=O)NCCCCC(NC(=O)C(CCSC)NC(=O)C(CCCCN)NC(=O)C(CCCCN)NC(=O)CN(CC(C)c2ccccc2)C(=O)CN(Cc2ccc(OC)cc2)C(=O)CN(C(=O)CN(Cc2ccc3c(c2)OCO3)C(=O)CNC(C)c2ccccc2)C(C)c2ccccc2)C(N)=O)CC(C)c2ccccc2)C(=O)CN(C(=O)CN(Cc2ccc3c(c2)OCO3)C(=O)CNC(C)c2ccccc2)C(C)c2ccccc2)cc1 (centres undefined) (I: H-[X3][Gly(N-piperonyl)][X3][N(4-MeOBn)Gly][X2]KKMK-NH2 / II: H-[X3][Gly(N-piperonyl)][X3][N(4-MeOBn)Gly][X2]KKM; amide I:9-II:C; configuration not given here) | Active |  | Active | Non-Toxic | Non-Toxic | 5.00 to 5.15 | inactive
